Reference: ChEMBL document CHEMBL2401698 (J Med Chem, 2013)
The source made the active and inactive calls.

Assays:
[1] = target: T1, Adenosine receptor A3 (Homo sapiens) (UniProt P0DMS8); experiment: Activity at human adenosine A3 receptor expressed in CHO cell membranes assessed as inhibition of forskolin-stimulated cAMP production at 10 uM preincubated for 30 mins prior to forskolin-treatment measured after 15 mins by ELISA relative to 5'-N-ethylcarboxamidoadenosine; format: functional, cell-based
T1 sequence (whole entry): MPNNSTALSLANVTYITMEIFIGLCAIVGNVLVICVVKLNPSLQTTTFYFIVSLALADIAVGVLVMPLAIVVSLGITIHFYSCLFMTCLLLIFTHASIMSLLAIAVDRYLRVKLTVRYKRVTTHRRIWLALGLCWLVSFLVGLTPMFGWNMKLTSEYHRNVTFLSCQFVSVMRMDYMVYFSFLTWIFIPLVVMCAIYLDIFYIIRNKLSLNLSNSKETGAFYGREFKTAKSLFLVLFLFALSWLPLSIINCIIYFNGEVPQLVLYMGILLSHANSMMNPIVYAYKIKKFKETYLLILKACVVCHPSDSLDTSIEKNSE
Outline: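 Whole CHO cells stably expressing hA3AR, plated 24 h, washed with DMEM/50 mM HEPES pH 7.4. […] Forskolin (10 μM) then added for 15 min. Lysed in 0.1 M HCl; cAMP by enzyme immunoassay at 450 nm. Efficacy as % of reference maximum; mean ± SEM, n = 3–5.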

[2] = target: Adenosine receptor A2a (Mus musculus) (UniProt Q60613); experiment: Displacement of [3H]2-[p-(2-carboxyethyl)phenylethylamino]-5'-N-ethylcarboxamidoadenosine from mouse adenosine A2A receptor expressed in HEK293 cell membranes at 10 uM after 60 mins by liquid scintillation counting analysis relative to control
[3] = target: T2, Adenosine receptor A1 (Mus musculus) (UniProt Q60612); experiment: Displacement of [125I]N6-(4-amino-3-iodobenzyl)adenosine-5'-N-methyluronamide from mouse adenosine A1 receptor expressed in HEK293 cell membranes at 10 uM after 60 mins by liquid scintillation counting analysis relative to control
T2 sequence (whole entry): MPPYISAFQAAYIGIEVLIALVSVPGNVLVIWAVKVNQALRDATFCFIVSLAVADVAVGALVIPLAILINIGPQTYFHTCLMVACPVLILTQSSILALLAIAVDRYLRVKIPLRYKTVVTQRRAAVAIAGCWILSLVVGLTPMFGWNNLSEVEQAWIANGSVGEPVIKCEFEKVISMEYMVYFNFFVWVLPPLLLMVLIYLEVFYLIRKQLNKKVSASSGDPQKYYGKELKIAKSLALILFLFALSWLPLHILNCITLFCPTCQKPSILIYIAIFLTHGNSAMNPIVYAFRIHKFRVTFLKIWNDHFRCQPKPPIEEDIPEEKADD

[4] = target: Adenosine receptor A2a (Homo sapiens) (UniProt P29274); experiment: Displacement of [3H]2-[p-(2-carboxyethyl)phenylethylamino]-5'-N-ethylcarboxamidoadenosine from human adenosine A2A receptor expressed in HEK293 cell membranes at 10 uM after 60 mins by liquid scintillation counting analysis relative to control
[5] = target: T3, Adenosine receptor A1 (Homo sapiens) (UniProt P30542); experiment: Displacement of [3H]N6-R-phenylisopropyladenosine from human adenosine A1 receptor expressed in CHO cell membranes at 10 uM after 60 mins by liquid scintillation counting analysis relative to control
T3 sequence (whole entry): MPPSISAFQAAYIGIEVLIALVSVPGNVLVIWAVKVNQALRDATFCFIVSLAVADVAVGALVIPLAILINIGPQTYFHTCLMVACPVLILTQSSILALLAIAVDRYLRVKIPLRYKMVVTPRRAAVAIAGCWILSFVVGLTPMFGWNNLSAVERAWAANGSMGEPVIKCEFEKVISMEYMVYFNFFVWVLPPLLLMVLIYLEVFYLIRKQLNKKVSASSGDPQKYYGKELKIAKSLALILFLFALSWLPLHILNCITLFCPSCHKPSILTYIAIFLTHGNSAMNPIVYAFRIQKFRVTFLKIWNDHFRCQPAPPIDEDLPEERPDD

[6] = target: T4, Adenosine receptor A3 (Mus musculus) (UniProt Q61618); experiment: Displacement of [125I]N6-(4-amino-3-iodobenzyl)adenosine-5'-N-methyluronamide from mouse adenosine A3 receptor expressed in HEK293 cell membranes at 10 uM after 60 mins by liquid scintillation counting analysis relative to control
T4 sequence (whole entry): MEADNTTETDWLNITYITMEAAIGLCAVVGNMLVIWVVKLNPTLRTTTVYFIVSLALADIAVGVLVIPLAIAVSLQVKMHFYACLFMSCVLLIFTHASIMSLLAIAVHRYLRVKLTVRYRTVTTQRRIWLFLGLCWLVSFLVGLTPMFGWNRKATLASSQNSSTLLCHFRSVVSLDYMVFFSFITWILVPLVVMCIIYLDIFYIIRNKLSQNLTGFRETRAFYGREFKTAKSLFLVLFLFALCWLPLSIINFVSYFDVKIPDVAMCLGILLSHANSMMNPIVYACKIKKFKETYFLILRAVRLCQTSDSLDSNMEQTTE

[7] = target: T4, Adenosine receptor A3 (Mus musculus); experiment: Agonist activity at mouse adenosine A3 receptor expressed in HEK293 cell membranes assessed as inhibition of forskolin-stimulated cAMP production preincubated for 30 mins prior to forskolin-treatment measured after 15 mins by ELISA relative to control; format: functional, cell-based
[8] = target: T5, Adenosine receptor A3 (Mus musculus, UniProt Q61618); experiment: Agonist activity at mouse adenosine A3 receptor expressed in HEK293 cell membranes assessed as inhibition of forskolin-stimulated cAMP production preincubated for 30 mins prior to forskolin-treatment measured after 15 mins by ELISA; format: functional, cell-based
T5 sequence (Q61618 whole entry): T4 sequence (whole entry)

[9] = target: T4, Adenosine receptor A3 (Mus musculus); experiment: Activity at mouse adenosine A3 receptor expressed in HEK293 cell membranes assessed as inhibition of forskolin-stimulated cAMP production preincubated for 30 mins prior to forskolin-treatment measured after 15 mins by ELISA relative to 2-chloro-N6-(3-iodobenzyl)adenosine-5'-N-methyluronamide; format: functional, cell-based
[10] = system: Mus musculus; experiment: Antiallodynic activity in CD-1 mouse chronic constriction injury-induced neuropathic pain model assessed as effect on contralateral paw withdrawal threshold at 3 micromol/kg, ip; format: functional, organism-based
Outline: (§1)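 Male CD-1 mice (25–30 g) with chronic constriction injury of left sciatic nerve under isoflurane. At peak mechanoallodynia on day 7, given 3 μmol/kg ip in 5% DMSO/saline, or vehicle; n = 6. Paw withdrawal thresholds (g) measured on ipsilateral and contralateral paws over time. Experimenters blinded.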

[11] = system: Mus musculus; experiment: Antiallodynic activity in CD-1 mouse chronic constriction injury-induced neuropathic pain model assessed as reversal of mechanoallodynia at 3 micromol/kg, ip at 1 hr post-treatment; format: functional, organism-based; outline: as §1
[12] = target: T6, Adenosine receptor A1 (Mus musculus, UniProt Q60612); experiment: Partial agonist activity at mouse adenosine A1 receptor expressed in HEK293 cell membranes assessed as inhibition of forskolin-stimulated cAMP production preincubated for 30 mins prior to forskolin-treatment measured after 15 mins by ELISA; format: functional, cell-based
T6 sequence (Q60612 whole entry): T2 sequence (whole entry)

[13] = system: Mus musculus; experiment: Antiallodynic activity in adenosine A3 receptor knockout C57BL/6J mouse chronic constriction injury-induced neuropathic pain model assessed as reversal of mechanoallodynia at 3 micromol/kg, ip measured 1 to 5 hrs post-treatment
[14] = target: T6, Adenosine receptor A1; experiment: Agonist activity at mouse adenosine A1 receptor expressed in HEK293 cell membranes assessed as inhibition of forskolin-stimulated cAMP production preincubated for 30 mins prior to forskolin-treatment measured after 15 mins by ELISA; format: functional, cell-based
[15] = target: T2, Adenosine receptor A1 (Mus musculus); experiment: Agonist activity at mouse adenosine A1 receptor expressed in HEK293 cell membranes assessed as inhibition of forskolin-stimulated cAMP production up to 10 uM […] measured after 15 mins […]; format: functional, cell-based
Outline: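 2 × 10^5 cells/tube coincubated with forskolin (10 μM) and ligand, up to 10 μM, for 15 min at 37 °C. Stopped with 1 N HCl; cAMP by competitive binding assay. Full agonist 44 as reference; sigmoidal fit; mean ± SEM, n = 4–7.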

[16] = system: CHO; experiment: Selectivity ratio of Ki for human adenosine A2A receptor expressed in HEK293 cell membranes to Ki for human adenosine A3 receptor expressed in CHO cell membranes; format: cell-based
[17] = target: Adenosine receptors; A1 & A3 (Homo sapiens) (UniProt P30542+P0DMS8); experiment: Selectivity ratio of Ki for human adenosine A1 receptor to Ki for human adenosine A3 receptor
[18] = organism: Mus musculus; experiment: Selectivity ratio of Ki for mouse adenosine A1 receptor to Ki for mouse adenosine A3 receptor
[19] = organism: Mus musculus; experiment: Selectivity ratio of Ki for mouse adenosine A2A receptor to Ki for mouse adenosine A3 receptor
[20] = system: Mus musculus; experiment: Antiallodynic activity in CD-1 mouse chronic constriction injury-induced neuropathic pain model assessed as reversal of mechanoallodynia at 3 micromol/kg, ip measured 1 to 5 hrs post-treatment in presence of MRS1523; format: functional, organism-based

Adenosine receptor A2a (Mus musculus), sequence (Q60613 whole entry): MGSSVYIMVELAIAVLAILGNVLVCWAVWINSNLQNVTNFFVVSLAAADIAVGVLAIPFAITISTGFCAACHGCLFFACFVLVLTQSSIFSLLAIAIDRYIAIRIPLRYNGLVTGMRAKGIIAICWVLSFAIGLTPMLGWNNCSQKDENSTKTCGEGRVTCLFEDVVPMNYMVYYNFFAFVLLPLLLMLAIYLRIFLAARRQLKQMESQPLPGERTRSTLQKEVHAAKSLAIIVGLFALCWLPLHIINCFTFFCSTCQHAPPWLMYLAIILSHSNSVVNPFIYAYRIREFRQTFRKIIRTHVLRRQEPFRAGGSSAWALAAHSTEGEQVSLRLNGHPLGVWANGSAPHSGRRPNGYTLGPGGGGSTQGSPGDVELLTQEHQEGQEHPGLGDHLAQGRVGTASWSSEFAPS
Adenosine receptor A2a (Homo sapiens), sequence (P29274 whole entry): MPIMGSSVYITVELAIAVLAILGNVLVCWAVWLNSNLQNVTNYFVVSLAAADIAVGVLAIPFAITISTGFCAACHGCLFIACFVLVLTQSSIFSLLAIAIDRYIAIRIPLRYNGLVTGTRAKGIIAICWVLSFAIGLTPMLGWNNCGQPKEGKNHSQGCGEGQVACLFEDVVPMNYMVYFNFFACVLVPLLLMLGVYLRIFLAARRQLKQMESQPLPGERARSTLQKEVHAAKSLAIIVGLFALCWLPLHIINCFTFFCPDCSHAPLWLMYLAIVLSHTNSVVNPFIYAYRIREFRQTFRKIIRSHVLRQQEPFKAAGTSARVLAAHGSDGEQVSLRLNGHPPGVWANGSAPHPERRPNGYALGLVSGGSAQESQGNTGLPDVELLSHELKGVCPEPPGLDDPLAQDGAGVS

Structure (SMILES) | Efficacy [1] [%] | inhibition [2] [%] | inhibition [3] [%] | inhibition [4] [%] | inhibition [5] [%] | Emax [7] [%] | further results
O[C@@H]1[C@H](O)[C@@H]2C[C@@H]2[C@H]1n1cnc2c(NCC(c3ccccc3)c3ccccc3)nc(C#Cc3ccccc3Cl)nc21 | – | 16 | 23 | – | – | – | inhibition [6]: 54%
CNc1nc(C#Cc2ccccc2)nc2c1ncn2[C@H]1[C@H](O)[C@H](O)[C@@H]2C[C@@H]21 | – | 8 | – | – | – | – | –
CNC(=O)[C@H]1O[C@@H](n2cnc3c(NCc4cccc(I)c4)nc(Cl)nc32)[C@H](O)[C@@H]1O | – | – | – | – | – | 41 | –
O[C@@H]1[C@H](O)[C@@H]2C[C@@H]2[C@H]1n1cnc2c(NCc3cccc(Cl)c3)nc(C#Cc3ccc(-c4ccccc4)cc3)nc21 | – | 0 | – | – | – | – | –
CNC(=O)[C@@]12C[C@@H]1[C@@H](n1cnc3c(NCCc4ccc(S(=O)(=O)O)cc4)nc(C#Cc4ccccc4)nc31)[C@H](O)[C@@H]2O | 93.8 | 0 | 7 | 1 | 9 | – | –
OC[C@H]1O[C@@H](n2cnc3c(NC4CCCC4)nc(Cl)nc32)[C@H](O)[C@@H]1O | – | – | – | – | – | – | EC50 [14]: 17.7 nM
CCNc1nc(C#Cc2ccccc2)nc2c1ncn2[C@H]1[C@H](O)[C@H](O)[C@@H]2C[C@@H]21 | – | 49 | 49 | – | – | – | –
CNC(=O)[C@@]12C[C@@H]1[C@@H](n1cnc3c(NCc4cccc(Cl)c4)nc(C#Cc4cccc(S(=O)(=O)O)c4)nc31)[C@H](O)[C@@H]2O | 98.2 | 1 | 15 | 7 | 16 | 50 | inhibition [15]: inactive; EC50 [8]: 2.6 nM; Efficacy [9]: 89.3%; Ratio Ki [16]: > 10000; Ratio Ki [17]: > 10000; Ratio Ki [18]: > 1000; Ratio Ki [19]: > 1000; Activity [20]: Active; Activity [10]: inactive; Activity [11]: Active; Activity [13]: inactive

Further lines, with some results ahead:

Efficacy [1] [%] | inhibition [2] [%] | inhibition [3] [%] | inhibition [4] [%] | inhibition [5] [%] | Emax [7] [%] | Structure (SMILES) | further results
7.2 | 1 | 18 | 15 | 10 | – | O=S(=O)(O)c1ccc(CCNc2nc(C#Cc3ccccc3)nc3c2ncn3[C@H]2[C@H](O)[C@H](O)[C@@H]3C[C@@H]32)cc1 | –
– | 11 | 47 | – | – | – | CCNc1nc(C#Cc2ccccc2Cl)nc2c1ncn2[C@H]1[C@H](O)[C@H](O)[C@@H]2C[C@@H]21 | inhibition [6]: 50%
96.8 | 14 | – | 23 | – | 45 | CNC(=O)[C@@]12C[C@@H]1[C@@H](n1cnc3c(NCc4cccc(Cl)c4)nc(C#Cc4ccc(S(=O)(=O)O)cc4)nc31)[C@H](O)[C@@H]2O | EC50 [8]: 13 nM; Efficacy [9]: 95.7%; Activity [10]: inactive; Activity [11]: Active; EC50 [12]: 495 nM; Activity [13]: Active
105 | 1 | 25 | 32 | 11 | 47 | CNC(=O)[C@@]12C[C@@H]1[C@@H](n1cnc3c(NCCc4ccccc4)nc(C#Cc4ccccc4)nc31)[C@H](O)[C@@H]2O | EC50 [8]: 3.33 nM; Efficacy [9]: 115%
